Each compound was assayed against T1, OR2M3 (Homo sapiens) (UniProt Q8NG83). Settings: stereoisomer not certain.
T1 sequence (whole entry): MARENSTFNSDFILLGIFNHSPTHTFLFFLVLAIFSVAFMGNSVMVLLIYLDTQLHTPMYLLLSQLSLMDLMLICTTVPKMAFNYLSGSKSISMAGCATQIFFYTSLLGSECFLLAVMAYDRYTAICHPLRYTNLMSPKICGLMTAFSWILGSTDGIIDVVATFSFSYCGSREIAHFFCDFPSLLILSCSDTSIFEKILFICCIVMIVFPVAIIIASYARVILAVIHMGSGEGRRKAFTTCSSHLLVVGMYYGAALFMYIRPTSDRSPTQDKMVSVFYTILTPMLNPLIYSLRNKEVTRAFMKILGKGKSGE
In short: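 Each entry records the cell line, G-protein, co-transfected protein and tags used. Methods varied with the source, often transient luciferase assays in mammalian cell lines. A receptor–molecule pair is called responsive (active) if the original authors judged its signal statistically different from baseline and non-responsive (inactive) otherwise.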

Compound	odorant receptor agonist call
CCCCCCCCCO	inactive
CCCC(=O)OC	inactive
CSCCCO	inactive
CCCCCCCCCC(=O)[O-].[H+]	inactive
O=C(O)CCc1ccccc1	inactive
CCCCCCCC1CCCC(=O)O1 (configuration not stated)	inactive
CCC=CCCOC(C)=O	inactive
CCCCCCCCC1CCC(=O)O1 (configuration not stated)	inactive
OCCc1ccccc1	inactive
CC(C)=CC1CC(C)CCO1 (configuration not stated)	inactive
CCC(=O)C(C)=O	inactive
CCCCCC(C)O (configuration not stated)	inactive
COCCC(C)(C)S	inactive
CCOC(=O)C=Cc1ccccc1	inactive
O=C(O)C=Cc1ccc(O)cc1	inactive
CCOC(=O)CC(C)C	inactive
C=C1CCC2(C(C)C)CC12 (configuration not stated)	inactive
CCc1ccc(O)c(OC)c1	inactive
CCCSSSC	inactive

Compound	odorant receptor agonist call
CCCCCCC=CC=O	inactive
COc1ccc(C)cc1O	inactive
CSCCC=O	inactive
CCOC(C)=O	inactive
CCCC(=O)C(C)CC (configuration not stated)	inactive
CCCSSCCC	inactive
CC=CC(=O)C(C)CC (configuration not stated)	inactive
CSSc1ccoc1C	inactive
C=Cc1ccc(O)cc1	inactive
CC(C)CCO	inactive
CCOC(=O)C(C)CC (configuration not stated)	inactive
C=CC(=C)CCC=C(C)C	inactive
CCCCCCC1CCC(=O)O1 (configuration not stated)	inactive
CC(C)c1ccc(C=O)cc1	inactive
CC(S)C(C)CO (configuration not stated)	active
CCOC(=O)c1ccccc1	inactive
COC(=O)C=Cc1ccccc1	inactive
COC1=C(C)OC(C)C1=O (configuration not stated)	inactive

From the M2OR odorant receptor database
